The record followed here is ChEMBL document CHEMBL1129481, “Interactions of flavonoids and other phytochemicals with adenosine receptors” (J Med Chem, 1996).

Assay [1] deals with T1, Adenosine receptor A3 (Homo sapiens) (UniProt P0DMS8).
T1 sequence (whole entry): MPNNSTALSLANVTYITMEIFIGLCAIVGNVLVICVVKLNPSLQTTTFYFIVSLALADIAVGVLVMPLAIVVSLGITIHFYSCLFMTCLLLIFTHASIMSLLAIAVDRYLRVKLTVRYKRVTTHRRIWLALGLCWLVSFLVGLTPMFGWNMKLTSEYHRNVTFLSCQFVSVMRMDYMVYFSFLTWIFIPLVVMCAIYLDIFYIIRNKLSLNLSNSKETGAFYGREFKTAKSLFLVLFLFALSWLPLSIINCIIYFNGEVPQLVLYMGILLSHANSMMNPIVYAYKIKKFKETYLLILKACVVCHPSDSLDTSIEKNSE
As to the kind of experiment: Displacement of specific [125I]AB-MECA binding from human Adenosine A3 receptor expressed in HEK293 cells. On the set-up: concentration or dose not given beside the values. Type of assay: cell-based. The method, boiled down:
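Membranes came from HEK-293 cells stably expressing human A3. Binding used Mg2+-free 50 mM Tris with 1 mM EDTA, pH 8.0, and 0.3 nM final [125I]AB-MECA. Compounds came from DMSO stock, ≤1% final. Duplicates ran 1 h at 37 or 25 °C, then filtration and γ-counting. Nonspecific binding was set with 100 μM (R)-PIA.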

The target of assay [2] is T2, Adenosine receptor A1 (Rattus norvegicus) (UniProt P25099).
T2 sequence (whole entry): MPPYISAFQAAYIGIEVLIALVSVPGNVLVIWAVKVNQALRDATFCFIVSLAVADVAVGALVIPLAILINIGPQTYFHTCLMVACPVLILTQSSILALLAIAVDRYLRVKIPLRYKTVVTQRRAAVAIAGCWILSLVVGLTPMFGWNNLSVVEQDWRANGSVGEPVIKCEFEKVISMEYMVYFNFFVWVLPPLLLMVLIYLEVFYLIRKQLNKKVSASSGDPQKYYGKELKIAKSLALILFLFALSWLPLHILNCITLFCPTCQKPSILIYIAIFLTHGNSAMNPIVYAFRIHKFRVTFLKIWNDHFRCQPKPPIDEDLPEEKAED
As to the kind of experiment: Displacement of [3H]PIA from Adenosine A1 receptor in rat brain membranes. Type of assay: cell membranes. In short, it runs like this:
(§1)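 Rat cortical membranes were pretreated with adenosine deaminase (3 units/mL) for 30 min at 30 °C during preparation. The enzyme was also present during incubation with [3H]-(R)-PIA. Ki values were derived from displacement of specific binding.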
On the technique in general: Loss of bound radioactivity is the signal in a displacement assay; it reports binding, not function.

For another assay, the target named is T3, Adenosine receptor A3 (Homo sapiens, UniProt P0DMS8).
T3 sequence (P0DMS8 whole entry): T1 sequence (whole entry)
As to the kind of experiment: Displacement of [125I]AB-MECA binding to human Adenosine A3 receptor expressed in HEK293 cells. Type of assay: cell-based. In short, it runs like this: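 Membranes came from HEK-293 cells stably expressing human A3. Compounds came from DMSO stock, ≤1% final. Duplicates ran 1 h at 37 or 25 °C, then filtration and γ-counting. Nonspecific binding was set with 100 μM (R)-PIA.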

The target of assay [3] is Adenosine receptor A2a (Rattus norvegicus) (UniProt P30543). The assay can be described thus: Displacement of [3H]-CGS- 21680 from Adenosine A2A receptor in rat striatal membranes at 10e-4 M. Type of assay: cell membranes. Particulars: Membrane. In short, it runs like this: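 Rat striatal membranes were prepared with adenosine deaminase (3 units/mL), including a 30 min step at 30 °C. The enzyme was kept during the [3H]CGS 21680 incubation.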

In a further assay the target is T4, Adenosine receptor A1 (Rattus norvegicus, UniProt P25099).
T4 sequence (P25099 whole entry): T2 sequence (whole entry)
The assay can be described thus: Displacement of specific [3H]PIA binding from adenosine A1 receptor in rat brain membranes. Type of assay: cell membranes. In short, it runs like this: as §1

The target in another assay is Adenosine receptor A2a (Rattus norvegicus, UniProt P30543). As to the kind of experiment: Affinity at Adenosine A2A receptor in rat striatal membranes by [3H]- CGS 21680 displacement. Type of assay: cell membranes, Striatum, Membrane. In short, it runs like this:
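Rat striatal membranes were prepared with adenosine deaminase (3 units/mL), including a 30 min step at 30 °C.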

Adenosine receptor A2a (Rattus norvegicus), sequence (P30543 whole entry): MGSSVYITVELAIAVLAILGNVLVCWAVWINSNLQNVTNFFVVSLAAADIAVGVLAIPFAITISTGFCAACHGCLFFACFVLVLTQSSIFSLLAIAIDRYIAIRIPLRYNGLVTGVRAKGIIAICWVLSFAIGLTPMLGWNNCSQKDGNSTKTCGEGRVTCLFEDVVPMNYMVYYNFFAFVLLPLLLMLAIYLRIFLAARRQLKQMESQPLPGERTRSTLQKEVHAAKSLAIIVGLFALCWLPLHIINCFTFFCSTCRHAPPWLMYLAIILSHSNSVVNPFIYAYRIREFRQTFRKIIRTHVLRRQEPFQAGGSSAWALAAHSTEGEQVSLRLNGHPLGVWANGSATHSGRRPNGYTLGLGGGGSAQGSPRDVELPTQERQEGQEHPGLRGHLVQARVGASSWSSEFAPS
Adenosine receptor A2a, sequence (P30543 whole entry): as above

In assay [1], `COc1c(O)cc2oc(-c3ccc(O)cc3)cc(=O)c2c1O` displayed a Displacement of 63%.
Compound `COc1cc(OC)c2c(=O)c(OC)c(-c3cc(OC)c(OC)c(OC)c3)oc2c1` registered a Displacement in assay [2] below 10%.
As to `COc1ccc(-c2cc(=O)c3ccc(O)cc3o2)cc1OC`, the Displacement in assay [1] amounted to 32%.
Compound `COc1cc2c3c(oc(=O)c2cc1OC)CCCC3=O` displayed a Displacement in assay [1] below 10%.
As to `COc1ccc2c(=O)c(O)c(-c3ccc(O)c(O)c3)oc2c1`, on Adenosine receptor A3, the inhibitory constant (Ki) (in general, a dissociation constant, usually derived from enzyme kinetics or from competition with a known ligand) turned out to be 1.38 µM.
Take `O=c1cc(-c2ccccc2)oc2c1ccc1ccccc12`: the Displacement in assay [1] turned out to be 71%.
On to `O=C1c2c(O)cc(O)cc2OC(c2ccc(O)c(O)c2)C1O` (racemic), for which, in assay [2], the Displacement was below 10%.
For the compound `COc1ccc(-c2cc(=O)c3c(O)cc(OC)cc3o2)cc1`, the results for the Displacement in assay [1], in assay [3] and in assay [2] were 69%, below 10% and below 10%, respectively.
Turning to `O=C1c2ccccc2-c2cc3c(cc21)OCO3`, the Displacement in assay [1] stood at 52%.
Turning to `O=c1cc(-c2ccccc2)oc2ccc3ccccc3c12`, the figures for the Displacement in assay [1] and in assay [3] were 12% and below 10%, respectively.
For `O=C1c2cc(O)c(O)cc2C2c3ccc(O)c(O)c3OCC12O` (stereo not given), the Displacement is below 10% in assay [1] and 28% in assay [3].
`O=c1c(-c2ccc(O)cc2)coc2cc(O)cc(O)c12`: the Displacement in assay [1] was determined as 20%.
The same measure, in the same setting: under `O=c1cc(-c2ccc(O)cc2)oc2cc(O)cc(O)c12` stands 63%; under `O=c1cc(-c2ccccc2)oc2cc(O)ccc12`, 41%.
In assay [1], `COc1cc2c(c(O)c1OC)c(=O)c1ccccc1n2C` gave a Displacement of 63%.
For `Cc1ccc(-c2cc(=O)c3c(C)c(C)c(C)cc3o2)cc1`, the Ki at Adenosine receptor A1 is 1.29 µM; at Adenosine receptor A3, 4.48 µM.
In assay [1], `O=c1cc(-c2ccccc2)oc2cccc(O)c12` returned a Displacement of 47%.
For the compound `COc1cc(O)c2c(c1)OC(c1ccc(O)cc1)CC2=O` (stereo not given), the Ki at Adenosine receptor A2a turned out to be 35.6 µM; on Adenosine receptor A1, 8.18 µM; at Adenosine receptor A3, 3.4 µM.
`COc1cc2c3c(c1)c1cc4c(cc1c(=O)n3CC2)OCO4`: the Displacement in assay [1] and in assay [3] was below 10% in each case.
`CCn1c2c(c3cc4c(cc3c1=O)OCO4)C(=O)CCC2` displayed a Displacement in assay [1] of 19%.
Turning to `COC1C=CC23c4cc5c(cc4C[N+](C)(CC2OC(C)=O)C3C1)OCO5` (stereo not given), the Displacement in assay [1] and in assay [3] was below 10% in each case.
